Data reported in ChEMBL document CHEMBL1240299, “C3-symmetric peptide scaffolds are functional mimetics of trimeric CD40L” (Nat Chem Biol, 2005).
The source made the active and inactive calls. The rule behind the calls is not given here.

Molecular target: Tumor necrosis factor receptor superfamily member 5 (Homo sapiens, UniProt P25942)
Test: Binding affinity to human CD40 by surface plasmon resonance method
Outline: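 Biacore CM5 chip coated by amine coupling with anti-mouse Ig (~10,000 RU), which captured hCD40:mIg. Ligands were dissolved in water at 1 mM and diluted, then injected at several concentrations at 25 °C in HBS-EP (pH 7.4), 30 µl min⁻¹, 5 min association and 5 min dissociation. Regeneration was 50 mM HCl. Control-channel-subtracted sensorgrams were fitted to binding models.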

Chain of Tumor necrosis factor receptor superfamily member 5 (P25942 whole entry): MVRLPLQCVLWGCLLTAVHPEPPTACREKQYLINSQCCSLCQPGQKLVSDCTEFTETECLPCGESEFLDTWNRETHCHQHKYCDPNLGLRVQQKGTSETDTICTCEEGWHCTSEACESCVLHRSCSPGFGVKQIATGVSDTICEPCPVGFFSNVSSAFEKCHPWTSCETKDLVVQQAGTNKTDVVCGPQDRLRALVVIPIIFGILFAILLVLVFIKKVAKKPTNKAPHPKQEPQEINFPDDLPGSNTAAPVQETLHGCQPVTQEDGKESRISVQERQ

For `NCCCC[C@H](N)C(=O)NCC(=O)N[C@@H](Cc1ccc(O)cc1)C(=O)N[C@@H](Cc1ccc(O)cc1)C(=O)NCCCCCC(=O)N[C@@H](CCCCNC(=O)CCCC[C@H]1SC[C@H]2NC(=O)N[C@H]21)C(=O)NCCCCCC(=O)NCCCC[C@@H]1CNC(=O)C[C@H](CCCCNC(=O)CCCCCNC(=O)[C@H](CCCCNC(=O)CCCC[C@H]2SC[C@H]3NC(=O)N[C@H]32)NC(=O)CCCCCNC(=O)[C@H](Cc2ccc(O)cc2)NC(=O)[C@H](Cc2ccc(O)cc2)NC(=O)CNC(=O)[C@@H](N)CCCCN)NC[C@H](CCCCNC(=O)CCCCCNC(=O)[C@H](CCCCNC(=O)CCCC[C@H]2SC[C@H]3NC(=O)N[C@H]32)NC(=O)CCCCCNC(=O)[C@H](Cc2ccc(O)cc2)NC(=O)[C@H](Cc2ccc(O)cc2)NC(=O)CNC(=O)[C@@H](N)CCCCN)NC(=O)C1`, the Activity was “Active”.
